Data from ChEMBL document CHEMBL4392855, “Scaffold hopping of fused piperidine-type NK3 receptor antagonists to reduce environmental impact” (Bioorg Med Chem, 2019).

Tested on: not listed separately
Assay: Stability in rat serum assessed as compound degradation at 50 uM by HPLC analysis
Format: ADME, cell-free
Conditions: not given

Row | Structure (SMILES) | Stability
1 | CC1c2nnn(-c3ccc4ccccc4n3)c2CCN1C(=O)c1ccc(F)cc1 (stereo unspecified) | Stable
2 | C[C@@H]1c2nnc(-c3ccc4ccccc4n3)n2CCN1C(=O)c1ccc(F)cc1 | Stable
3 | CC1c2onc(-c3ccc4ccccc4n3)c2CCN1C(=O)c1ccc(F)cc1 (stereo unspecified) | Stable

More lines, now with the values ahead:

Row | Stability | Structure (SMILES)
4 | Stable | CC1c2noc(-c3ccc4ccccc4n3)c2CCN1C(=O)c1ccc(F)cc1 (stereo unspecified)
5 | Stable | C[C@H]1c2noc(-c3ccc4ccccc4n3)c2CCN1C(=O)c1ccc(F)cc1
6 | Stable | C[C@@H]1c2noc(-c3ccc4ccccc4n3)c2CCN1C(=O)c1ccc(F)cc1

Tested on: not listed separately
Assay: Photo-stability in 50 mM pH 7.4 phosphate buffer assessed as compound degradation at 30 uM exposed to xenon lamp irrational (> 325 nm) by HPLC analysis
Format: physicochemical
Conditions: pH 7.4, 30 µM
Procedure, shortened: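 Compound at 30 μM in 50 mM phosphate buffer pH 7.4/EtOH 70:30 (0.1% DMSO) was irradiated with a xenon arc lamp (900 W/m^2), with filters cutting wavelengths below 325 nm. Aliquots taken at intervals were diluted with MeCN and analysed by HPLC with 254 nm UV detection. Remaining amounts were taken from calibration curves.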

Row | Stability | Structure (SMILES)
7 | Unstable | CC1c2noc(-c3ccc4ccccc4n3)c2CCN1C(=O)c1ccc(F)cc1 (stereo unspecified)

Tested on: not listed separately
Assay: Stability in pH 10 carbonate buffer assessed as compound degradation at 30 uM by HPLC analysis
Format: physicochemical
Conditions: pH 10, 30 µM

Row | Structure (SMILES) | Stability
8 | CC1c2nnn(-c3ccc4ccccc4n3)c2CCN1C(=O)c1ccc(F)cc1 (stereo unspecified) | Stable
9 | C[C@@H]1c2nnc(-c3ccc4ccccc4n3)n2CCN1C(=O)c1ccc(F)cc1 | Stable
10 | CC1c2onc(-c3ccc4ccccc4n3)c2CCN1C(=O)c1ccc(F)cc1 (stereo unspecified) | Stable

Continued, values first:

Row | Stability | Structure (SMILES)
11 | Stable | CC1c2noc(-c3ccc4ccccc4n3)c2CCN1C(=O)c1ccc(F)cc1 (stereo unspecified)
12 | Stable | C[C@H]1c2noc(-c3ccc4ccccc4n3)c2CCN1C(=O)c1ccc(F)cc1
13 | Stable | C[C@@H]1c2noc(-c3ccc4ccccc4n3)c2CCN1C(=O)c1ccc(F)cc1

Tested on: not listed separately
Assay: Stability in pH 7.4 phosphate buffer assessed as compound degradation at 30 uM by HPLC analysis
Format: physicochemical
Conditions: pH 7.4, 30 µM

Row | Structure (SMILES) | Stability
14 | CC1c2nnn(-c3ccc4ccccc4n3)c2CCN1C(=O)c1ccc(F)cc1 (stereo unspecified) | Stable
15 | C[C@@H]1c2nnc(-c3ccc4ccccc4n3)n2CCN1C(=O)c1ccc(F)cc1 | Stable
16 | CC1c2onc(-c3ccc4ccccc4n3)c2CCN1C(=O)c1ccc(F)cc1 (stereo unspecified) | Stable

Results, then the compound that gave them:

Row | Stability | Structure (SMILES)
17 | Stable | CC1c2noc(-c3ccc4ccccc4n3)c2CCN1C(=O)c1ccc(F)cc1 (stereo unspecified)
18 | Stable | C[C@H]1c2noc(-c3ccc4ccccc4n3)c2CCN1C(=O)c1ccc(F)cc1
19 | Stable | C[C@@H]1c2noc(-c3ccc4ccccc4n3)c2CCN1C(=O)c1ccc(F)cc1

Target: T1, Neuromedin-K receptor (Homo sapiens, UniProt P29371)
T1 sequence (P29371 whole entry): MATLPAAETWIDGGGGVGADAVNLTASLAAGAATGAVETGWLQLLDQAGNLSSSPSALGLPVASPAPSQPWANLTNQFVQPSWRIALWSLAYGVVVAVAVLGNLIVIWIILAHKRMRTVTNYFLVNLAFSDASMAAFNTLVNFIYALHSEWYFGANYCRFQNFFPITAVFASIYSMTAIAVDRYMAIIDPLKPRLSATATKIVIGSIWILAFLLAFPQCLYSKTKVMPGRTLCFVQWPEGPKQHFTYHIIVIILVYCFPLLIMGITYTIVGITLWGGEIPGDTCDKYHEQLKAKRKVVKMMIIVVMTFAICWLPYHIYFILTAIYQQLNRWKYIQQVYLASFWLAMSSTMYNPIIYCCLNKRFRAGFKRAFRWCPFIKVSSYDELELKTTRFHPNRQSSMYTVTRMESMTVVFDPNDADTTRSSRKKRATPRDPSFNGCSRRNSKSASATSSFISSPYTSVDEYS
Assay: Antagonistic activity against NK3R (unknown origin) expressed in CHO cells assessed as inhibition of NKB-induced intracellular calcium flux under UV-light irradiation by Calcium 4 assay
Format: functional, cell-based
Conditions: not given

Row | IC50 [µM] | Structure (SMILES)
20 | > 100 | CC1c2noc(-c3ccc4ccccc4n3)c2CCN1C(=O)c1ccc(F)cc1 (stereo unspecified)

Tested on: not listed separately
Assay: Stability in pH 4 acetate buffer assessed as compound degradation at 30 uM by HPLC analysis
Format: physicochemical
Conditions: pH 4, 30 µM

Row | Structure (SMILES) | Stability
21 | CC1c2nnn(-c3ccc4ccccc4n3)c2CCN1C(=O)c1ccc(F)cc1 (stereo unspecified) | Stable
22 | C[C@@H]1c2nnc(-c3ccc4ccccc4n3)n2CCN1C(=O)c1ccc(F)cc1 | Stable
23 | CC1c2onc(-c3ccc4ccccc4n3)c2CCN1C(=O)c1ccc(F)cc1 (stereo unspecified) | Stable

Further lines, results first:

Row | Stability | Structure (SMILES)
24 | Stable | CC1c2noc(-c3ccc4ccccc4n3)c2CCN1C(=O)c1ccc(F)cc1 (stereo unspecified)
25 | Stable | C[C@H]1c2noc(-c3ccc4ccccc4n3)c2CCN1C(=O)c1ccc(F)cc1
26 | Stable | C[C@@H]1c2noc(-c3ccc4ccccc4n3)c2CCN1C(=O)c1ccc(F)cc1

Target: T1, Neuromedin-K receptor
Assay: Antagonistic activity against NK3R (unknown origin) expressed in CHO cells assessed as inhibition of NKB-induced intracellular calcium flux by Calcium 4 assay
Format: functional, cell-based
Conditions: not given

Row | Structure (SMILES) | IC50 [µM]
27 | CC1c2nnn(-c3ccc4ccccc4n3)c2CCN1C(=O)c1ccc(F)cc1 (stereo unspecified) | 4.1
28 | C[C@@H]1c2nnc(-c3ccc4ccccc4n3)n2CCN1C(=O)c1ccc(F)cc1 | 0.26
29 | CC1c2onc(-c3ccc4ccccc4n3)c2CCN1C(=O)c1ccc(F)cc1 (stereo unspecified) | 8.2

Further lines, results first:

Row | IC50 [µM] | Structure (SMILES)
30 | 10.3 | CC1c2noc(-c3ccc4ccccc4n3)c2CCN1C(=O)c1ccc(F)cc1 (stereo unspecified)
31 | 13.7 | C[C@H]1c2noc(-c3ccc4ccccc4n3)c2CCN1C(=O)c1ccc(F)cc1
32 | 11.8 | C[C@@H]1c2noc(-c3ccc4ccccc4n3)c2CCN1C(=O)c1ccc(F)cc1

Tested on: not listed separately
Assay: Photo-stability in 50 mM pH 7.4 phosphate buffer assessed as compound degradation at 30 uM under UV-light irradiation by HPLC analysis
Format: physicochemical
Conditions: pH 7.4, 30 µM
Procedure, shortened: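 Compound at 30 μM in 50 mM phosphate buffer pH 7.4/EtOH 70:30 (0.1% DMSO) was exposed to a mercury xenon lamp (1500 W/m^2). Aliquots sampled at intervals were diluted 1:1 with MeCN and run on HPLC with 254 nm detection. Ratios were calculated from calibration curves.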

Row | Stability | Structure (SMILES)
33 | Unstable | CC1c2noc(-c3ccc4ccccc4n3)c2CCN1C(=O)c1ccc(F)cc1 (stereo unspecified)
34 | Stable | CC1c2nnn(-c3ccc4ccccc4n3)c2CCN1C(=O)c1ccc(F)cc1 (stereo unspecified)
35 | Stable | C[C@@H]1c2nnc(-c3ccc4ccccc4n3)n2CCN1C(=O)c1ccc(F)cc1
36 | Stable | CC1c2onc(-c3ccc4ccccc4n3)c2CCN1C(=O)c1ccc(F)cc1 (stereo unspecified)
